Screening results (PubChem)
In the library only some 3.9% were active in any assay of this set; here they are far more common.
FID counter = fluorescent intercalator displacement, NS3 helicase counter-screen; DNA fluorescent intercalator displacement, fluorescence; inhibition, % at 7.9 µM; 290,000 compounds, 0.17% hits; AID 1845; in the data active = inhibition above about 37%;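 also: higher means more ethidium bromide displaced from hairpin DNA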
core dimer inh = blocks dimerization of HCV core protein; TR-FRET GST/Flag-core106 dimerization, 1536-well; inhibition, % at 5 µM; 300,000 compounds, 0.33% hits;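 active = inhibition above the mean of all tested compounds plus 3 SD, set per screening campaign, cut at about 45% in these data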
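Assay system: Tagged HCV core106 pair (GST and Flag) | Buffer or medium: KF-containing HEPES buffer, pH 7.45, DTT, CHAPS, BSA | Also added: Eu donor and XL665 acceptor anti-tag antibodies | Dosing: One concentration, 5 µM, in 0.5% DMSO | Timing: 4 h at 22.5 °C | Technique: TR-FRET 671 and 617 nm emission | Repeats: Singlicate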
HSP90 inh = blocks HSP90-mediated luciferase refolding in reticulocyte lysate | Rabbit reticulocyte lysate, luciferase refolding luminescence, 3 h | inhibition, % at 5.6 µM | 290,000 compounds, 0.91% hits | AID 1789;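 active = inhibition above the screen-wide mean plus 3 SD, computed separately per campaign, cut at about 16% in these data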;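 also: inhibitors lower the luminescence because luciferase stays unfolded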
HSF1 activator = increases HSF-1 driven luciferase reporter signal; NIH3T3-HGL HSF-1 luciferase reporter, MG132, 8 h; 100% = twice DMSO control signal; activation, % at 9 µM; 300,000 compounds, 1.7% hits; AID 504408;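 active = mean replicate activation of at least 50% with a set share of replicates each reaching 50%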
HSF1 inh = HSF1 inhibition | AID 2098 | 300,000 compounds, 0.77% hits | NIH3T3-HGL HSE-luciferase, MG132-induced, luminescence 8 h; active compounds read low | activity change, negative = inhibition, % at 7.5 µM (by protocol);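 active = more than half of replicate wells show activity change below -50%, luminescence cut by over half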;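 also: luciferase reports HSF-1 transcriptional activity via heat shock element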
NS3 helicase inh = HCV NS3 helicase inhibition; NS3 helicase DNA unwinding, Cy5 molecular beacon fluorescence; inhibition, % at 10.9 µM; 290,000 compounds, 0.56% hits;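 active = inhibition above the mean of all tested compounds plus 3 SD, set per campaign, cut at about 35% in these data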
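assay system = NS3 helicase fragment of HCV | buffer or medium = MOPS pH 6.5, MgCl2, DTT, Tween20, BSA | timing = 60 min unwinding reaction at 25 °C after ATP addition | signal = Cy5 beacon fluorescence read at start and 1 h | read-out basis = % inhibition of unwinding | control set = low DMSO, high thioflavine S at 110 µM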
Each line names hits and unclear results; the compound was inactive in the other large screens.

O=C(Nc1ccc(Cl)c(Cl)c1)Nc1ccccn1	none
O=C(c1ccccn1)c1ccc2ccccc2n1	HSF1 activator 59
O=C(OC1CCN(c2ncc(C(F)(F)F)cc2Cl)CC1)c1ccc(Cl)cc1	none
CC(OC(=O)C1CCCC1)C(=O)Nc1ccc(S(N)(=O)=O)cc1 (centres undefined)	none (no result: FID counter, HSP90 inh, NS3 helicase inh)
COc1ccccc1C(=O)N/C(=C\c1cn(C)c2ccccc12)C(=O)NCCCn1ccnc1	none
CCOC(=O)C1=C(C)N=C2SC(C(=O)OC)=CC(=O)N2C1c1ccc(OC)cc1 (centres undefined)	none
CC(=O)n1cc(N(C(=O)CCl)c2ccc(Cl)cc2)c2ccccc21	HSF1 inh -83.6
COC(=O)c1sccc1NC(=O)Nc1ccc(Cl)c(Cl)c1	HSF1 activator 66.1
CCN(CC(=O)Nc1ccc(NC(C)=O)cc1)C(=O)c1ccc(=O)[nH]c1	none
COc1ccc2c(c1)OC/C(=C/c1cccs1)C2=O	none
COC(=O)C1CCN(C(=O)c2sc3nc(-c4ccccc4)cn3c2C)CC1	HSF1 inh -72
Cc1cc(C)c(C(CC(=O)c2cccs2)C(C#N)C#N)c(C)c1 (centres undefined)	HSF1 activator 122.5
COc1ccc(/C=N/NC(=O)c2cccc(NC(=O)c3ccccc3Cl)c2)cc1OC	none
CN(C(=O)c1ccco1)c1nc(-c2ccccc2)cs1	HSF1 activator 76
N#C/C(=C\c1cccc(O)c1)C(=O)N1CCCCC1	none
COc1ccc(OC)c2sc(N(CCN(C)C)C(=O)/C=C/c3cccs3)nc12	FID counter 43.7
Cc1cnc(NC(=O)Nc2ccc(Cl)cc2)s1	HSF1 activator 274
CC(=O)Nc1ccc(C(=O)OCCCOC(=O)c2ccc(NC(C)=O)cc2)cc1	none
COc1ccc(C2CC(c3cccs3)=NN2C(=O)CCl)cc1OC (centres undefined)	HSF1 activator inconclusive
O=C1/C(=C\c2ccc(Br)o2)Cc2ccccc21	HSF1 activator 59.4
CN(c1ccccc1)c1cc(=O)[nH]c(=O)[nH]1	none (no result: HSF1 activator, HSF1 inh)
CCC(C)c1ccc(NC(=O)c2[nH]c(C)c(C(C)=O)c2C)cc1 (centres undefined)	none
O=S(=O)(CCc1nc2ccccc2[nH]1)c1ccc(Cl)cc1	HSF1 inh -89
CCOc1ccc(NC(=O)c2cccnc2C(=O)O)cc1	HSF1 inh -66
CCc1nnc(NC(=O)CCC(=O)NC2CCCCCC2)s1	none
CCOc1ccc(NC(=O)Cc2ccc(S(=O)(=O)N3CCOCC3)s2)cc1OCC	none
CCN(CC)S(=O)(=O)c1cccc(-c2nnc(SCc3nc4ccccc4s3)o2)c1	HSF1 activator 62.2
Cc1ccc(C(=O)NC2CCN(CC(=O)Nc3cccc([N+](=O)[O-])c3)CC2)cc1	none
CC1CN(c2ncnc3c2cnn3-c2ccc(Cl)cc2)CC(C)O1 (centres undefined)	HSP90 inh 16.4
O=[N+]([O-])c1ccc2nccn2c1	none
CCn1c(=O)c2c3c(sc2n2cnnc12)CCC3	HSF1 inh -58.3
Cc1c(C(=O)Nc2nc3ccccc3[nH]2)oc2ccccc12	HSF1 activator 68
COc1cc(OC)c(N(C)S(=O)(=O)c2cccc(C(=O)Nc3nnc(C4CC4)s3)c2)cc1Cl	HSF1 activator 131
CCCN1Cc2cccc(C(=O)N3CCN(c4ccc(OC)cc4)CC3)c2C1=O	HSF1 inh -60
Nc1nc(SCC(=O)N2CCCC2)[nH]c(=O)c1NC(=O)c1cccs1	none
CNC(=S)NNC(=O)COc1cccc(C)c1C	none
O=C(OCC(=O)N1CCOCC1)c1ccc(F)cc1Cl	none
O=c1c(-c2nc3ccccc3s2)cccn1Cc1ccccc1	HSF1 activator 93.4
